Source: ChEMBL document CHEMBL1240337, “Identification of proteases that regulate erythrocyte rupture by the malaria parasite Plasmodium falciparum” (Nat Chem Biol, 2008)
Calls of active or inactive are those of the source. The calls are words filed in the database; no cut-off is given here.

Legend:
[1] = Cytotoxicity against african green monkey BSC1 cells after 24 hrs by celltiter glo assay; format: cell-based; settings: chlorocebus aethiops, bsc-1, 24 h
Summary of the method: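 BSC-1 African green monkey kidney epithelial cells exposed to compounds; viability read by CellTiter-Glo luminescence.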

Plasmodium falciparum [2] = assay: Antiplasmodial activity against Plasmodium falciparum schizont infected in human erythrocytes assessed as effect on parasite ring-to-schizont morphology at 1 to 50 uM after 24 by propidium iodide staining-based FACS analysis; format: functional, organism-based
Plasmodium falciparum [3] = assay: Antiplasmodial activity against Plasmodium falciparum infected in human erythrocytes assessed as effect on parasite morphology by Giemsa staining; format: functional, organism-based
Summary of the method: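 Giemsa-stained thin blood films were read from schizonts exposed at 36 h post invasion to 10 µM inhibitor, to assess rupture and morphology.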

[4] = target: T1, Protease, putative (Plasmodium falciparum 3D7) (UniProt Q8I1Y2); assay: Inhibition of Plasmodium falciparum 3D7 PFD0230c by fluorescence spectrophotometry
T1 sequence (whole entry): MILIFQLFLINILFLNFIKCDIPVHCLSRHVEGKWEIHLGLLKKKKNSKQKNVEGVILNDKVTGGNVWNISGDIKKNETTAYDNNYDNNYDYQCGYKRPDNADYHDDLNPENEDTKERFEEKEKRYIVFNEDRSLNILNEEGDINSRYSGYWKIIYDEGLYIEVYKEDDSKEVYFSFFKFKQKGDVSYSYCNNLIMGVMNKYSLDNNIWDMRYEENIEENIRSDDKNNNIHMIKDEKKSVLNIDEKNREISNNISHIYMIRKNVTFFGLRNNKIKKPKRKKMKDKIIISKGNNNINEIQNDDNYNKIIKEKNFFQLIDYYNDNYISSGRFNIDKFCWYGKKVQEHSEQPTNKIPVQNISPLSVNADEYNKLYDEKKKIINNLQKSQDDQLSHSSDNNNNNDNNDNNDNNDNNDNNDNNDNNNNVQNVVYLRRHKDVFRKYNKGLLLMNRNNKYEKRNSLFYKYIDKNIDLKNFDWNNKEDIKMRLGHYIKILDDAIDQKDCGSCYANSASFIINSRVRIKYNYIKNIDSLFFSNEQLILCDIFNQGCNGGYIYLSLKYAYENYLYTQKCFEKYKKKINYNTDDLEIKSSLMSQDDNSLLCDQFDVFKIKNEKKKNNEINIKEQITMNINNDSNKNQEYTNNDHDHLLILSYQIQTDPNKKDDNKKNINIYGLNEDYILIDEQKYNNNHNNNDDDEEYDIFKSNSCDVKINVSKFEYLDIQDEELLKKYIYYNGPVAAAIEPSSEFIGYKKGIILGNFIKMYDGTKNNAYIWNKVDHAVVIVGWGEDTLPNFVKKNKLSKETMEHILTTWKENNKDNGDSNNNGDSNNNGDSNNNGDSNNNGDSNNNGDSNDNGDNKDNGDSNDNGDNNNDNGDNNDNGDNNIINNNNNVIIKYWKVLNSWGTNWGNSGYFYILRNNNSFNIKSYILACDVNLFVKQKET

[5] = target: T2, Preprocathepsin c, putative (Plasmodium falciparum 3D7) (UniProt Q8I0V1); assay: Inhibition of Plasmodium falciparum 3D7 PFL2290w by fluorescence spectrophotometry
T2 sequence (whole entry): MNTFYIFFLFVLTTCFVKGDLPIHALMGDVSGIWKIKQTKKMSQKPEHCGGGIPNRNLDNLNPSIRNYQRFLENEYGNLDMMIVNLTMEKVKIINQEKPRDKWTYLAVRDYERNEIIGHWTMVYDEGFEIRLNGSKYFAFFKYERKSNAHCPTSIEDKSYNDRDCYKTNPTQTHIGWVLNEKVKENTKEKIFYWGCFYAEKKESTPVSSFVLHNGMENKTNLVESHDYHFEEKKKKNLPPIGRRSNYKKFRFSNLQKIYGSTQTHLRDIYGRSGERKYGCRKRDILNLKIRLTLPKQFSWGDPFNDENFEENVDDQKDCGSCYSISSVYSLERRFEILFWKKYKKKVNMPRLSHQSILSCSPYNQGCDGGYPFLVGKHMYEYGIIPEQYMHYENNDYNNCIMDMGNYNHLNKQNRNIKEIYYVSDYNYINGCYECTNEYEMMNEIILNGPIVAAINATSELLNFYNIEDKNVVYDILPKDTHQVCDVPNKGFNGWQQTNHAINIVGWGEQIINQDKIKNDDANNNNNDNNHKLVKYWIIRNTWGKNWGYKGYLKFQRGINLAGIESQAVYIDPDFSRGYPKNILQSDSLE

[6] = target: T3, Falcipain-3 (Plasmodium falciparum 3D7) (UniProt Q8IIL0); assay: Inhibition of Plasmodium falciparum 3D7 falcipain-3 by fluorescence spectrophotometry
T3 sequence (whole entry): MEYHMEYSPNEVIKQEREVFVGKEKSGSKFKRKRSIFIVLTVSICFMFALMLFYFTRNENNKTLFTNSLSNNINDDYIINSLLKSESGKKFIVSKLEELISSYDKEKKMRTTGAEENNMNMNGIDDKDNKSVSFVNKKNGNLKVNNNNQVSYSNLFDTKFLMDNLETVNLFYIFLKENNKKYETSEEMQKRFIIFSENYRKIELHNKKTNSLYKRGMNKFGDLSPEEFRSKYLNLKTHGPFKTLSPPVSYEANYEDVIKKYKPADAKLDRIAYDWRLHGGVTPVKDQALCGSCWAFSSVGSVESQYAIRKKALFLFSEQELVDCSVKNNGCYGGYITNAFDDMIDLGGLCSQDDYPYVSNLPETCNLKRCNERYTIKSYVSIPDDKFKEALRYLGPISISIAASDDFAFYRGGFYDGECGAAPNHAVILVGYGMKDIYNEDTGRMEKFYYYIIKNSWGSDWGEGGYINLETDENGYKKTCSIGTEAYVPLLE

Plasmodium falciparum [7] = assay: Inhibition of Plasmodium falciparum 3D7 falcipain-2 by fluorescence spectrophotometry
[8] = target: T4, Cysteine proteinase falcipain-1 (Plasmodium falciparum 3D7) (UniProt Q8I6V0); assay: Inhibition of Plasmodium falciparum 3D7 falcipain-1 by fluorescence spectrophotometry
T4 sequence (whole entry): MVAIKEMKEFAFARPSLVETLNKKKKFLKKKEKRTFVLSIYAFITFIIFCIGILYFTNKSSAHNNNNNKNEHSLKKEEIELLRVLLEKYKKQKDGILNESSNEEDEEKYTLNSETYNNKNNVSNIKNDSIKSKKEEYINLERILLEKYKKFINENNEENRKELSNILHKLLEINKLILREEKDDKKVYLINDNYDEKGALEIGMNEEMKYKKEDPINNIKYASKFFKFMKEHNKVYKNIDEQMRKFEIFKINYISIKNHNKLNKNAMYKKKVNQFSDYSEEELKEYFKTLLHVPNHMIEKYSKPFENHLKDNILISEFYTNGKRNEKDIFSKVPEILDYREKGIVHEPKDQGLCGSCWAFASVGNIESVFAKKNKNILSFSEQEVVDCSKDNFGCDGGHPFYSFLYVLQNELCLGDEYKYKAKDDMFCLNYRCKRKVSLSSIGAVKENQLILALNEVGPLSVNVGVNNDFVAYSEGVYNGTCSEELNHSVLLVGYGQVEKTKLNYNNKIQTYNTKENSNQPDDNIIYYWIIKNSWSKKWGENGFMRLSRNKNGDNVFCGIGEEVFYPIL

Row | inhibition [4] | inhibition [5] | inhibition [6] | inhibition [8] | Structure (SMILES) | Activity [1] | Activity (Plasmodium falciparum [2]) | Activity (Plasmodium falciparum [3]) | inhibition (Plasmodium falciparum [7])
1 | Active | inactive | Active | Active | CCC[C@H](N)C(=O)N[C@H](/C=C/S(=O)(=O)c1ccccc1)CCc1ccccc1 | Non-toxic | inactive | inactive | Active
2 | Active | inactive | Active | Active | C[C@H](N)C(=O)N[C@H](/C=C/S(=O)(=O)c1ccccc1)CCc1ccccc1 | Non-toxic | inactive | inactive | Active
